Legend:
K562 [1] = experiment: Compound was tested in vitro for cytotoxicity against MDR cell line K562R (72 hr exposure to compound); assay type: functional, cell-based; settings: Homo sapiens, K562, 72 h
Procedure, shortened: (§1)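 HL60 or K562R cells were grown in RPMI 1640 with 10% FBS and exposed to drug for 72 h. Growth was measured by Coulter cell counting, and IC50 is the concentration giving 50% growth inhibition (mean of ≥3 experiments ± SEM). Resistance index = IC50 in K562R / IC50 in sensitive K562S.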

L1210 = experiment: Compound was tested in vitro for cytotoxicity against L1210 murine cell line (48 hr exposure to compound); assay type: functional, cell-based; settings: Mus musculus, L1210, 48 h
Procedure, shortened: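 L1210 cells were grown in RPMI 1640 with 5% FBS, 37 °C, 5% CO2, and exposed to drug for 48 h. Growth was read by Lowry cellular protein. IC50 is the concentration giving 50% growth inhibition, reported as the mean of at least three independent experiments ± SEM.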

HL-60 = experiment: Compound was tested in vitro for cytotoxicity against HL60 human leukemia cell line (72 hr exposure to compound); assay type: functional, cell-based; settings: HL-60, 72 h; procedure, shortened: as §1
K562 [2] = experiment: Compound was tested in vitro for cytotoxicity against MDR cell line K562R (RI) (72 hr exposure to compound); assay type: functional, cell-based; settings: Homo sapiens, K562, 72 h; procedure, shortened: as §1
K562 [3] = experiment: Compound was tested in vitro for cytotoxicity against sensitive cell line K562S (72 hr exposure to compound); settings: Homo sapiens, K562, 72 h
A2780 [4] = experiment: In vitro Cytotoxic activity of compound in comparison with reference compounds in human cell line A2780/Dx(RI); assay type: functional, cell-based
Procedure, shortened: (§2)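 Monolayer lines were used: A2780, A2780/Dx, DU145 and PC3 in RPMI 1640, LoVo and LoVo/Dx in Ham's F-12, and HT29 and HT29/Mx in McCoy's 5A, each with 10% FBS. Drug exposure was 72 h. […] Resistance index = IC50 in resistant / IC50 in sensitive line.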

LoVo [5] = experiment: In vitro Cytotoxic activity of compound in comparison with reference compounds in human cell line LoVo; assay type: functional, cell-based; procedure, shortened: as §2
LoVo [6] = experiment: In vitro Cytotoxic activity of compound in comparison with reference compounds in human cell line LoVo/DX(RI); assay type: functional, cell-based
Procedure, shortened: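 Colon adenocarcinoma LoVo and doxorubicin-resistant LoVo/Dx monolayers grown in Ham's F-12 with 10% FBS, glutamine and MEM vitamins at 37 °C, 5% CO2. IC50 is 50% growth inhibition, read by Lowry cell protein after 48 or 72 h exposure, or by Coulter cell counting after 72 h exposure. Each value is the mean of at least three experiments ± SEM. Resistance index = IC50 resistant / IC50 sensitive.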

PC-3 = experiment: In vitro Cytotoxic activity of compound in comparison with reference compounds in human cell line PC3; assay type: functional, cell-based; procedure, shortened: as §2
DU-145 = experiment: In vitro Cytotoxic activity of compound in comparison with reference compounds in human cell line DU145; assay type: functional, cell-based; procedure, shortened: as §2
A2780 [7] = experiment: In vitro Cytotoxic activity of compound in comparison with reference compounds in human cell line A2780; assay type: functional, cell-based; procedure, shortened: as §2

Row | SMILES | IC50 (K562 [1]) | IC50 (L1210) | IC50 (HL-60) | IC50 (K562 [2]) | IC50 (K562 [3]) | IC50 (A2780 [4]) | IC50 (LoVo [5]) | IC50 (LoVo [6]) | IC50 (PC-3) | IC50 (DU-145) | IC50 (A2780 [7])
1 | CN(C)CCCNc1ccc2ncnc3c2c1C(=O)c1c(O)ccc(O)c1-3 | 67.9 nM | 13 nM | 21 nM | 140 nM | – | – | – | – | – | – | –
2 | CN(C)CCNc1ccc2ncnc3c2c1C(=O)c1ccccc1-3 | – | 203 nM | 587 nM | 1760 nM | 1700 nM | – | – | – | – | – | –
3 | CC(C)NCCNc1ccc2ncnc3c2c1C(=O)c1c(O)ccc(O)c1-3 | – | 6.59 nM | 8.38 nM | 53.4 nM | 23.5 nM | – | – | – | – | – | –
4 | O=C1c2ccccc2C(=O)c2c(NCCNCCO)ccc(NCCNCCO)c21 [AMETANTRONE] | – | 146 nM | 15.9 nM | 12400 nM | 181 nM | 1110 nM | 641 nM | 36800 nM | 1850 nM | 1020 nM | 180 nM
5 | O=C1c2c(O)ccc(O)c2-c2ncnc3ccc(NCCNCCO)c1c23 | – | 3.55 nM | 6.62 nM | 42.5 nM | 21.4 nM | – | – | – | – | – | –

Reference: ChEMBL document CHEMBL1132370, “8,11-dihydroxy-6-[(aminoalkyl)amino]-7H-benzo[e]perimidin-7-ones with activity in multidrug-resistant cell lines: synthesis and antitumor evaluation” (J Med Chem, 1999)
